For series [1], the system named is Trypanosoma brucei rhodesiense. The series is described as follows: Antiparasitic activity against Trypanosoma brucei rhodesiense STIB900. It is filed as functional, organism-based.
The test system of another series is Trypanosoma cruzi. The series is described as follows: Antiparasitic activity against Trypanosoma cruzi Tulahuen C2C4. It counts as functional, organism-based.
Another series has as its system Leishmania donovani. The series is described as follows: Antiparasitic activity against Leishmania donovani […]. It is filed as functional, organism-based. Summed up:
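Leishmania donovani MHOM-ET-67/L82 tested as axenic amastigotes; IC50 determined.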

The subject of a further series is Plasmodium falciparum. The series is described as follows: Antiparasitic activity against Plasmodium falciparum K1. It counts as functional, organism-based.
A further series has as its system L6. Briefly: Cytotoxicity against rat L6 cells. It counts as cell-based. Summed up:
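Cytotoxicity was measured on rat skeletal myoblast L6 cells, with the IC50 as read-out.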

Series [2] can be described thus: Selectivity index, ratio of IC50 for rat L6 cells to IC50 for Plasmodium falciparum K1. It counts as toxicity, cell-based. The following applies: rat L6 cells (cytotoxicity) versus Plasmodium falciparum K1, read-out: Ratio IC50.

In general, IC50 refers to the concentration that gives 50% inhibition. As to `Clc1ccc2[nH]c3c[n+](CCCCCCCCCCCC[n+]4ccc5c(c4)[nH]c4ccc(Cl)cc45)ccc3c2c1`, the IC50 amounted to 1.2 µM in series [1]; 10 µM with Trypanosoma cruzi; 0.6 µM in the series on Leishmania donovani; 0.023 µM with Plasmodium falciparum; 4.3 µM with L6. The selectivity ratio in series [2] came out at 186.

On to `Clc1ccc2[nH]c3c[n+](Cc4ccc(C[n+]5ccc6c(c5)[nH]c5ccc(Cl)cc56)cc4)ccc3c2c1`, for which the half-maximal inhibitory concentration (IC50) in series [1] is 1 µM; in the series on Trypanosoma cruzi, over 51.7 µM; in the series on Leishmania donovani, 19.9 µM; in the series on Plasmodium falciparum, 0.223 µM; with L6, 17.4 µM. The selectivity ratio in series [2] stood at 78.

With `Clc1ccc2[nH]c3c[n+](C/C=C\C[n+]4ccc5c(c4)[nH]c4ccc(Cl)cc45)ccc3c2c1`, the concentration for half-maximal inhibition (IC50) is 1.1 µM in series [1]; over 56.6 µM with Trypanosoma cruzi; 9.6 µM with Leishmania donovani; 0.113 µM with Plasmodium falciparum; 61.1 µM with L6. In series [2], the selectivity ratio came out at 540.

As for `Clc1ccc2[nH]c3c[n+](CC#CC[n+]4ccc5c(c4)[nH]c4ccc(Cl)cc45)ccc3c2c1`, the IC50 in series [1] amounted to 6.4 µM; in the series on Trypanosoma cruzi, 10.6 µM; in the series on Leishmania donovani it was 34.7 µM; in the series with Plasmodium falciparum it was 0.738 µM; in the series on L6, 28.5 µM. The selectivity ratio in series [2] worked out at 39.

Consider `Clc1ccc2[nH]c3c[n+](CCCCCC[n+]4ccc5c(c4)[nH]c4ccc(Cl)cc45)ccc3c2c1`, for which the concentration for half-maximal inhibition (IC50) in series [1] turned out to be 1.2 µM; with Trypanosoma cruzi, 36.2 µM; with Leishmania donovani, 6.6 µM; in the series with Plasmodium falciparum, 0.02 µM; in the series with L6 it was 36.2 µM. For the same compound, the selectivity ratio in series [2] was 1810.

As for `Clc1ccc2[nH]c3c[n+](CCCCCCCC[n+]4ccc5c(c4)[nH]c4ccc(Cl)cc45)ccc3c2c1`, the 50% inhibitory concentration (IC50) in series [1] is 0.9 µM; in the series on Trypanosoma cruzi it was 31.4 µM; in the series with Leishmania donovani, 2.3 µM; with Plasmodium falciparum, 0.018 µM; in the series with L6, 7.5 µM. Also, the selectivity ratio in series [2] was 423.

With `Clc1ccc2[nH]c3c[n+](CCCCCCCCCC[n+]4ccc5c(c4)[nH]c4ccc(Cl)cc45)ccc3c2c1`, the IC50 in series [1] turned out to be 1.1 µM; in the series on Trypanosoma cruzi, 36.6 µM; in the series on Leishmania donovani, 0.9 µM; with Plasmodium falciparum, 0.014 µM; in the series with L6, 8.2 µM. Moreover, in series [2], the selectivity ratio stood at 575.

In the case of `Clc1ccc2[nH]c3c[n+](Cc4ccc(-c5ccc(C[n+]6ccc7c(c6)[nH]c6ccc(Cl)cc67)cc5)cc4)ccc3c2c1`, the IC50 is 2.5 µM in series [1]; over 45.7 µM with Trypanosoma cruzi; 68.4 µM in the series with Leishmania donovani; 0.056 µM in the series on Plasmodium falciparum; 23 µM in the series on L6. Also, in series [2], the selectivity ratio worked out at 408.

As to `O=C(O)c1cn(C2CC2)c2cc(N3CCN(Cc4ccc(C[n+]5ccc6c(c5)[nH]c5ccc(Cl)cc56)cc4)CC3)c(F)cc2c1=O`, the concentration for half-maximal inhibition (IC50) in series [1] was 92.5 µM; in the series with Trypanosoma cruzi, over 44.6 µM; in the series with Leishmania donovani, 61.6 µM; in the series with Plasmodium falciparum it was over 7.4 µM; in the series with L6, 121 µM.

Turning to `Clc1ccc2[nH]c3c[n+](CCOCC[n+]4ccc5c(c4)[nH]c4ccc(Cl)cc45)ccc3c2c1`, the 50% inhibitory concentration (IC50) in series [1] worked out at 1.2 µM; with Trypanosoma cruzi it was 51.1 µM; with Leishmania donovani, 8.6 µM; in the series on Plasmodium falciparum it was 0.018 µM; in the series on L6 it was 47.9 µM. For the same compound, the selectivity ratio in series [2] amounted to 2620.

Regarding `Clc1ccc2[nH]c3c[n+](Cc4cccc(C[n+]5ccc6c(c5)[nH]c5ccc(Cl)cc56)c4)ccc3c2c1`, the half-inhibitory concentration (IC50) worked out at 1.2 µM in series [1]; 5.9 µM in the series with Trypanosoma cruzi; 0.2 µM in the series with Leishmania donovani; 0.121 µM in the series with Plasmodium falciparum; 3.8 µM in the series with L6. For the same compound, in series [2], the selectivity ratio was determined as 32.

With `C[n+]1ccc2c(c1)[nH]c1ccc(Cl)cc12` [NOSTOCARBOLINE], the IC50 in series [1] is 70.5 µM; in the series with Trypanosoma cruzi it was over 87.1 µM; in the series on Leishmania donovani it was 34.3 µM; with Plasmodium falciparum, 0.194 µM; with L6 it was 121 µM. Further, the selectivity ratio in series [2] was 622.

For the origin of these results see ChEMBL document CHEMBL1155825, “Potent and selective antiplasmodial activity of the cyanobacterial alkaloid nostocarboline and its dimers” (Bioorg Med Chem Lett, 2008).
